For two compounds, Activity, IC50 and Kd results are on record in ChEMBL document CHEMBL4819003, “Optimization of novel oxidative DIMs as Nur77 modulators of the Nur77-Bcl-2 apoptotic pathway” (Eur J Med Chem, 2021).

The source made the active and inactive calls. The rule behind the calls is not given here.

In test [1] the target is T1, Nuclear receptor subfamily 4immunitygroup A member 1 (Homo sapiens, UniProt P22736). Nature of the test: Modulation of Myc-Nur77 (unknown origin) transfected in human HEK293T cells assessed as induction of Myc-Nur77 mitochondrial targeting by measuring increase in Myc-Nur77 accumulation in mitochondria at 0.5 uM measured after 2 hrs by western blot analysis. The conditions noted are these: filed as modulator. An outline of the steps:
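HEK293T cells transfected with Myc-Nur77 were exposed to 0.5 μM compound for 2 h. Cells were homogenised in sucrose Buffer D; 500 g then 5000 g spins gave a mitochondrial pellet. Whole-cell and mitochondrial fractions were western blotted for Myc-Nur77, with PARP and Tom20 as fraction-purity markers.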
(A western blot detects proteins with antibodies after separation by electrophoresis.)

Test [2] relates to MDA-MB-231. As to the kind of experiment: Induction of apoptosis in human MDA-MB-231 cells assessed as PARP cleavage at 0.5 uM measured after 6 hrs by western blot assay. The test is classed as functional, cell-based. The method, boiled down:
(§1)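 Cells exposed to 0.5 µM for 6 h. Lysates resolved by SDS-PAGE and blotted to PVDF, blocked in 5% milk/TBST, probed with primary antibodies at 1:1000, ECL detection. Apoptosis scored as the densitometric ratio of cleaved PARP band to intact PARP band; mean ± SD, n = 3.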

Test [3] relates to HCT-116. As to the kind of experiment: Induction of apoptosis in human HCT-116 cells assessed as PARP cleavage at 0.5 uM measured after 6 hrs by western blot assay. In kind it is functional, cell-based. An outline of the steps: as §1
Test [4] relates to BT-549. As to the kind of experiment: Induction of apoptosis in human BT-549 cells assessed as PARP cleavage at 0.5 uM measured after 6 hrs by western blot assay. In kind it is functional, cell-based. An outline of the steps:
as §1

The test system of test [5] is SW-620. As to the kind of experiment: Induction of apoptosis in human SW-620 cells assessed as PARP cleavage at 0.5 uM measured after 6 hrs by western blot assay. In kind it is functional, cell-based. An outline of the steps:
as §1

For test [6], the system named is MEF. Nature of the test: Induction of apoptosis in wild type mouse MEF cells assessed as PARP cleavage at 0.5 uM measured after 6 hrs by western blot assay. The test is classed as functional, cell-based. The method, boiled down: (§2)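 Wild-type, Nur77−/− or Bcl-2−/− mouse embryonic fibroblasts grown in DMEM with 10% FBS and treated with 0.5 µM for 6 h. PARP cleavage detected by western blot, primary antibodies at 1:1000, ECL.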

Test [7] concerns the target T1, Nuclear receptor subfamily 4immunitygroup A member 1. Nature of the test: Modulation of Myc-Nur77-LBD (unknown origin) transfected in human HEK293T cells assessed as induction of Myc-Nur77 mitochondrial targeting by measuring increase in Myc-Nur77 accumulation in mitochondria at 0.5 uM measured after 2 hrs by Mito-tracker dye based confocal microscopy method. The conditions noted are these: filed as modulator. The method, boiled down:
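HEK293T cells transfected with Myc-Nur77-LBD were given 0.5 μM compound for 2 h, stained with Mito-Tracker and immunostained. Nur77 mitochondrial localisation was visualised by confocal microscopy.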

Test [8] deals with MEF. Nature of the test: Induction of apoptosis in mouse MEF cells deficient in Bcl2 assessed as PARP cleavage at 0.5 uM measured after 6 hrs by Western blot assay. In kind it is functional, cell-based. An outline of the steps:
as §2

The test system of test [9] is Mus musculus. As to the kind of experiment: Antitumour activity against FVB/N mammary tumor MMTV-PyMT mouse model assessed as inhibition of tumour growth at 3 mg/kg, po administered daily for 14 days. In kind it is functional, organism-based. The conditions noted are these: time 14.0 day. An outline of the steps:
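Female MMTV-PyMT transgenic mice (FVB/N background), 12 weeks old, randomized n = 6 per group; daily oral gavage 3 mg/kg for 14 days. Dosing solution: DMSO stock diluted in normal saline with 5.0% (V/V) Tween-80 to 3 mg/mL. Tumours weighed at end; mean ± SD, Student's t-test versus untreated controls.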

The test system of test [10] is MDA-MB-231. Nature of the test: Cytotoxicity against human MDA-MB-231 cells assessed as inhibition of cell growth measured after 24 hrs by MTT assay. The test is classed as functional, cell-based. The conditions noted are these: MDA-MB-231, 24 h. The method, boiled down: (§3)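 MTT viability assay, 24 h exposure to a concentration series, 10^4 cells/well. Cancer lines were in DMEM (BT549, MDA-MB-231) or RPMI-1640 (HCT116, SW620) with 10% FBS. MCF10A and NCM460 were in DMEM with 20% FBS and 10 ng/ml EGF. MTT at 5 mg/mL for 4 h at 37 °C, formazan dissolved in DMSO, A490. IC50 from curve fit; mean ± SD, at least 6 experiments.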
(In general: Formazan colour is commonly taken as a measure of viable cells.)

Test [11] relates to BT-549. As to the kind of experiment: Cytotoxicity against human BT-549 cells assessed as inhibition of cell growth measured after 24 hrs by MTT assay. In kind it is functional, cell-based. To be noted: BT-549, 24 h. The method, boiled down: as §3
The subject of test [12] is MCF-10A. As to the kind of experiment: Cytotoxicity against human MCF-10A cells assessed as inhibition of cell growth measured after 24 hrs by MTT assay. In kind it is cell-based. To be noted: Homo sapiens, MCF-10A, 24 h. An outline of the steps: as §3
Test [13] relates to HCT-116. As to the kind of experiment: Cytotoxicity against human HCT-116 cells assessed as inhibition of cell growth measured after 24 hrs by MTT assay. In kind it is functional, cell-based. The conditions noted are these: Homo sapiens, HCT-116, 24 h. An outline of the steps: as §3
The test system of test [14] is SW-620. As to the kind of experiment: Cytotoxicity against human SW-620 cells assessed as inhibition of cell growth measured after 24 hrs by MTT assay. In kind it is functional, cell-based. To be noted: SW-620, 24 h. An outline of the steps: as §3
For test [15], the system named is NCM460. As to the kind of experiment: Cytotoxicity against human NCM460 cells assessed as inhibition of cell growth measured after 24 hrs by MTT assay. The test is classed as cell-based. The conditions noted are these: Homo sapiens, NCM460, 24 h. An outline of the steps:
as §3

Test [16] addresses T1, Nuclear receptor subfamily 4immunitygroup A member 1. As to the kind of experiment: Binding affinity to recombinant human N-terminal His-tagged Nur77-LBD (367 to 598 residues) expressed in Escherichia coli BL21 DE3 by flourescence quenching assay. An outline of the steps: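 Human Nur77-LBD (367–598), N-terminal His tag, pET15b in E. coli BL21 DE3, Ni resin purified. Nur77-LBD at 1 µM in PBS in a quartz cell, titrated with compound over 0.01–1 µM at 25 °C. Excitation 280 nm, emission scanned 300–500 nm; peak intensity at 330 nm versus compound concentration fitted to a reported formula for Kd.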

The target is the same in test [17]. As to the kind of experiment: Binding affinity to recombinant human N-terminal His-tagged Nur77-LBD (367 to 598 residues) expressed in Escherichia coli BL21 DE3 by surface plasmon resonance assay. An outline of the steps:
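His-tagged human Nur77-LBD (367–598) from E. coli BL21 DE3, diluted to 0.05 mg/mL in 10 mM NaAc pH 5.0 and amine-coupled to a CM5 chip (~9000 RU). Compounds at 0.01–5 µM in PBS with 0.4% DMSO, 25 °C, 30 µL/min; 150 s association, 420 s dissociation, regeneration with 10 mM glycine-HCl pH 2.5. Reference- and blank-subtracted; Kd from global 1:1 kinetic fit.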
A general note: In SPR one partner is held on a chip, and binding of the other changes the refractive index at the surface.

Test [18] concerns MEF. Nature of the test: Induction of apoptosis in mouse MEF cells lacking Nur77 assessed as PARP cleavage at 0.5 uM measured after 6 hrs by western blot assay. In kind it is functional, cell-based. An outline of the steps:
as §2

T1 sequence (P22736 whole entry): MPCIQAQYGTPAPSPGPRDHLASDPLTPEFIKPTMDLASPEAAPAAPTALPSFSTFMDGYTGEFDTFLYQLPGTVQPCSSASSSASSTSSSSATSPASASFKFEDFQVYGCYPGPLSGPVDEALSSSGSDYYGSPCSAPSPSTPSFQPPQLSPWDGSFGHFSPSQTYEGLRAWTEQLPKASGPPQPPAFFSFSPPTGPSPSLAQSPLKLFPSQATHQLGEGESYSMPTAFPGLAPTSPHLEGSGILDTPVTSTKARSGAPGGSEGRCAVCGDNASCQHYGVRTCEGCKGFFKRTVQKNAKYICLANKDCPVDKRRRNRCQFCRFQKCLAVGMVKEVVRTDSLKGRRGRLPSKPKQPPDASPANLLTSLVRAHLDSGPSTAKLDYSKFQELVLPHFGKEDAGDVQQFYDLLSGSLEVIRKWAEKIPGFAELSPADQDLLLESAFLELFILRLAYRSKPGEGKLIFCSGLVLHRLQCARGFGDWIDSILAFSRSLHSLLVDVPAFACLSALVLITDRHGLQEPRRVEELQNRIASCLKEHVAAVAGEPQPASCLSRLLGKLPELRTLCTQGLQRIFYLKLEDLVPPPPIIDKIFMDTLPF

With `FC(F)(F)c1ccc([C+](c2c[nH]c3ccccc23)c2c[nH]c3ccccc23)cc1`, the outcome in test [1], in test [2], in test [3], in test [4], in test [5] and in test [6] was Active. Also, the outcome in [7] and in test [9] was Active. Also, in [8], the outcome was inactive.

One may read the IC50 as the concentration at which inhibition is half-maximal. In general, Kd refers to the free concentration of one partner at which half of the binding sites on the other are occupied at equilibrium, for simple one-to-one binding. Take `CCn1cc([C+](c2ccc(C(F)(F)F)cc2)c2c[nH]c3ccccc23)c2ccccc21`: the outcome in test [2], in test [3] and in [6] was Active. Also, the IC50 in test [10] is 80 nM; in test [11], 50 nM; in test [12], 1500 nM; in [13] it was 100 nM; in test [14] it was 100 nM; in [15] it was 3080 nM. Further, the results for the Kd in test [16] and in test [17] were 66 nM and 36 nM, respectively. The outcome in [18] and in test [8] was inactive.
